Rows were chosen to be rich in hits. Some 2.2% of all compounds tested hit in one or more screens of this group.
CAL PDZ FP-1 = inhibitors of human CAL PDZ peptide binding; Q9HD26; purified CAL PDZ, TMR-peptide fluorescence polarization, 1 h; inhibition, % at 20 µM; 0.02% of 330,000 active; AID 504414;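 active = highest replicate inhibition of at least 40%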;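 also: plate controls were DMSO neutral control wells for no effect and unlabeled competitor peptide control wells for full effect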
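Test system: tagged CAL PDZ domain / Buffer or medium: sodium phosphate/NaCl buffer pH 7.4 with TCEP, IgG, Thesit / Reagent: TMR-labelled reporter peptide T*-PRC34 bound in PDZ groove / Compound dosing: single point, 20 µM / Schedule: 1 h incubation at room temperature before polarization reading / Technique: fluorescence polarization (mP) / Benchmarks: unlabelled peptide, DMSO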
CAL PDZ FP-2 = inhibitors of human CAL PDZ peptide binding; inhibition, % at 24.9 µM; purified CAL PDZ, TMR-peptide fluorescence polarization, 1 h; 0.92% of 300,000 active; AID 602252; Q9HD26;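 active = mean inhibition of at least 30% with at least half of replicates also reaching 30%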;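 also: 0% = DMSO neutral control and 100% = excess unlabeled competitor peptide PRC23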
DYRK1A inh = inhibitors of rat Dyrk1A kinase; 0.43% of 310,000 active; AID 504441; inhibition, % at 12.5 µM; ADP-Glo luminescence, NFATc1 peptide; Q63470; in the data active = inhibition above about 50%;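 also: plate controls were vehicle with enzyme for no effect and no enzyme for full effect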
Rtt109 HAT inh = inhibitors of Candida albicans Rtt109/Vps75 histone acetyltransferase; AID 540336; inhibition, % at 34.9 µM; purified Rtt109/Vps75, ThioGlo CoA-SH fluorescence, 4 h; Q5AAJ8; 0.16% of 330,000 active;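 active = inhibition of at least 50% in every replicate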
CDK5 inh = inhibitors of human CDK5/p35 kinase. Q00535+Q15078. Recombinant CDK5/p35, ADP-Glo luminescence, 60 min. inhibition, % at 10 µM. 0.01% of 330,000 active. AID 488839;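 active = highest replicate inhibition of at least 50% and at least 75% of replicates reaching 50%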;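 also: plate controls were DMSO neutral control for no effect and GW8510 at 10 µM for full effect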
Target sequence (Q00535 whole entry, looked up): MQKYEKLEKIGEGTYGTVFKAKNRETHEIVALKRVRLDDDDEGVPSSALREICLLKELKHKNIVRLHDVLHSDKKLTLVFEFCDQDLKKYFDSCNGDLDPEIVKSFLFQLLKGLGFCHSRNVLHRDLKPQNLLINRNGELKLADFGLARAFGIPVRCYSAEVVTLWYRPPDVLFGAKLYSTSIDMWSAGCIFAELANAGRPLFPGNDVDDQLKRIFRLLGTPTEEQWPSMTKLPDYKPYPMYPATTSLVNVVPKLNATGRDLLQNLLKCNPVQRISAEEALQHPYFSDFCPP
Target sequence (Q15078 whole entry, looked up): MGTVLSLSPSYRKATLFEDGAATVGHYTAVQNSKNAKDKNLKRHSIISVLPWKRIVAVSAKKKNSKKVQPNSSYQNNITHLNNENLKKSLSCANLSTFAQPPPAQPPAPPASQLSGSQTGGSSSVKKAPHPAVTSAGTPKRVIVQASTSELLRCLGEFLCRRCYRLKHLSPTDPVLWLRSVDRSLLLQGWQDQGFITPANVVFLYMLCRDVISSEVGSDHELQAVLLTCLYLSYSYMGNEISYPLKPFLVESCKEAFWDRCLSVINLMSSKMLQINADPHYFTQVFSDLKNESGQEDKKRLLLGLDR
dFosB act = mouse delta FosB homodimer activation; P13346; purified delta FosB, TAMRA-CDK5 oligo fluorescence polarization; percent of positive-control signal above neutral wells; activation, % at 25 µM; 0.99% of 340,000 active;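 active = mean activation above about 17%, with every replicate also reaching it, limit read from the data, passing the limit was not always enough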
Dyrk1A artifact = counter-screen for Dyrk1A inhibitors: ADP-Glo luciferase artifacts; shares compounds with DYRK1A inh; ADP-Glo luciferase artifact assay, no Dyrk1A, luminescence; AC50, µM (series often up to 12 µM), for inactives: at the highest dose activity change, negative = inhibition; 1,300 tested, under 10 active; AID 588348;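 active = fitted half-maximal dose AC50 no more than ten times the top valid tested dose, with luminescence dropping as dose rises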
* hit, by the source's call; ? = inconclusive; nt = no result given; ! = not confirmed by another sample.

SMILES	CAL PDZ FP-1	CAL PDZ FP-2	DYRK1A inh	Rtt109 HAT inh	CDK5 inh	dFosB act	Dyrk1A artifact
O=C(CNC(=O)C1CC(=O)N(c2cccc3ccccc23)C1)Nc1ccccc1Br (stereo not given)	-2	nt	7	-1	-7	-9	nt
C[C@@H]1C=C(C(=O)NCc2nc3ccccc3[nH]2)O[C@H](OCCCCO)C1	0	1	51*	4	-1	1	11%
CCOC(=O)c1ccccc1NC(=O)CSc1nc(N)cc(=O)[nH]1	0	-1	-1	0	-4	3	nt
COc1ccccc1N1CCN(C(=O)C(CC(C)C)NC(=O)C2CCCCC2)CC1 (stereo not given)	-2	-5	4	5	-1	-10	nt
Cc1cccc(C(C)n2nnc3ccccc32)c1O (stereo not given)	-1	1	57*	-4	0	3	7%
CC1CCc2nc(NC(=O)CN3CCN(Cc4ccc5c(c4)OCO5)CC3)sc2C1 (stereo not given)	1	0	55*	1	0	-8	9%
CCOc1cc2c(cc1OCC)C(c1ccccc1)N(c1ccccc1)C(=O)C2 (stereo not given)	-1	6	-5	5	nt	-7	nt
COc1ccc2nc(NC(=O)c3ccc(F)cc3)sc2c1	2	-3	1	0	1	14	nt
Cc1cccc(NC(=O)Cn2cc(C=O)c3ccccc32)c1	-1	-3	-1	2	0	-3	nt
O=C(Nc1cccc(-c2nc3cccnc3s2)c1)c1cccnc1Cl	-5	-8	62*	60*	-1	-41	8%
CCN1CCN(Cc2ccc(NC(=O)c3ccc(C)c(NC(=O)N4CCNC4=O)c3)cc2C(F)(F)F)CC1	-4	0	54*!	5	2	-34	7%
COc1ccc2c(C#CCCO)c(-c3ccc(S(C)(=O)=O)cc3)sc2c1	-2	-2	56*	-6	1	2	9%
Oc1ccc(-c2csc(-c3cccnc3)n2)cc1O	-1	5	51*	5	4	5	7%
N#Cc1c(N2CCCC2)nc(N)c2c(N)nc(N3CCCC3)cc12	1	3	67*	-4	0	4	9%
CC1=C(C)CC(C(=O)Nc2ccc(C(=O)N3CCOCC3)cc2)C(C(=O)O)C1 (stereo not given)	0	18	4	-4	1	7	nt
CCN(CC)CCn1c2ccccc2c(=O)c2c(O)ccc(O)c21	1	-1	85*	-7	3	-5	7%
C/C(=N\NC(=O)CCc1ccc(S(=O)(=O)N2CCOCC2)cc1)c1ccc(Br)cc1	0	19	-4	-7	0	-10	nt
CCS(=O)(=O)c1ccc(O)c(NC(=O)CC2(CC(=O)O)CCCC2)c1	0	3	-9	nt	-2	-4	nt
Cc1cc(NC(=O)c2ccc(COc3ccccc3Cl)o2)no1	-1	-4	-4	-3	0	7	nt
Cc1ccc(OCCCC(=O)NNC(=O)c2ccncc2)cc1	-1	3	1	-5	0	-2	nt
CSc1ccc(-c2sc(Nc3ccccc3)n[n+]2-c2ccccc2)cc1	-21	1	8	-3	0	0	nt
Cc1ccc(SCC(=O)Nc2ccc3c(c2)C(=O)NC3=O)cc1	-1	-10	1	-2	-1	2	nt
COc1ccc2[nH]c(C(=O)N/N=C/c3ccc(OC)c(O)c3)cc2c1	-2	-8	63*	-3	-2	-10	9%
ON=C1c2cc(OCCN3CCCCC3)ccc2-c2ccc(OCCN3CCCCC3)cc21	-1	0	6	-2	-1	?	nt
CCn1c2ccccc2c2cc(/C=N/O)ccc21	-7	-2	80*	7	6	2	8%

Screening data: PubChem, Broad Institute
